# Apaf1 inhib = blocks human Apaf-1 apoptosome activity; reconstituted apoptosome caspase-3 activity, DEVD-Rh110 fluorescence; O14727; AID 489030; inhibition, % at 20 µM; 330,000 tested, 0.71% active; active = inhibition of at least 40% at 20 µM;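 also: plate controls were DMSO wells for no effect and DEVD-CHO caspase inhibitor wells for full effect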
#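 Material: cell-free apoptosome with Apaf-1, procaspase-3 and caspase-9; Buffer or medium: Hepes pH 7.5 with detergent and BSA; Reagent: cytochrome c trigger plus (Z-DEVD)2-Rh110 caspase-3 substrate; Times: compound with Apaf-1, dATP, procaspase-3 30 min, then 50 min reaction, room temperature; Technique: Rh110 fluorescence intensity.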
# UBC13 inh = inhibitors of human UBC13 polyubiquitin chain formation | TR-FRET | P61088 | inhibition, % at 20 µM | 330,000 tested, 0.47% active; in the data active = inhibition above about 45%, passing the limit was not always enough
# Target sequence (P61088 whole entry, looked up): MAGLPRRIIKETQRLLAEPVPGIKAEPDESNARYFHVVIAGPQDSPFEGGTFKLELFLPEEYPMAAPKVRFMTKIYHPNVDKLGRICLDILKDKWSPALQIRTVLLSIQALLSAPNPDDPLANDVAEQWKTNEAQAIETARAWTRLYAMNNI
# SENP8 block-1 = inhibitors of human SENP8 protease. Q96LD8. AID 2540. purified SENP8, Z-RLRGG-aminoluciferin cleavage, luminescence. 330,000 tested, 1.2% active. inhibition, % at 10 µM; in the data active = inhibition above about 50%
# SENP7 block = blocks the human protease SENP7. 330,000 tested, 1.5% active. recombinant SENP7, Z-RLRGG-aminoluciferin luminescence, 40 min. inhibition, % at 5 µM. Q9BQF6. AID 434973;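 active = inhibition above about 50% at the single test dose, limit read from the data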;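 also: plate controls were DMSO with enzyme for no effect and no enzyme buffer wells for full effect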
# SENP6 block = inhibitors of human SENP6 protease | Q9GZR1 | Recombinant SENP6 catalytic domain, aminoluciferin luminescence | inhibition, % at 10 µM | 330,000 tested, 1.8% active | AID 2599;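 active = inhibition above about 50% at the single tested dose, limit read from the data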;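 also: plate controls were DMSO wells with enzyme for no effect and DMSO wells lacking enzyme for full effect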
# Target sequence (Q9GZR1 628-1112 limits assumed): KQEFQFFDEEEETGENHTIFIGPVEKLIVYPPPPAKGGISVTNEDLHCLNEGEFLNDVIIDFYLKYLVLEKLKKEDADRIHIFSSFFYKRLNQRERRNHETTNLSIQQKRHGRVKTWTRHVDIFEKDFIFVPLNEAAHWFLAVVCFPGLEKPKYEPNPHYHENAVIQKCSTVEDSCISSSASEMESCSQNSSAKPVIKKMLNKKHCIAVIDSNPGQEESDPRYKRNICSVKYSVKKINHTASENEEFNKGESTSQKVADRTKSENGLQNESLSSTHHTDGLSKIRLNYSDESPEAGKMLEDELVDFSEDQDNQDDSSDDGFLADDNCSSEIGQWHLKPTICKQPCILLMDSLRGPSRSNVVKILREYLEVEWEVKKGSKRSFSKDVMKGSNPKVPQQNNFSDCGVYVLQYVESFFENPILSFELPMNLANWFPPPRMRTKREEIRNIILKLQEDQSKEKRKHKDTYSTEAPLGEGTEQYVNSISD
# SENP8 block-2 = inhibitors of human SENP8 protease; recombinant SENP8, Nedd8 substrate fluorescence; inhibition, % at 20 µM; 360,000 tested, 0.64% active; AID 602440; in the data active = inhibition mostly above about 40%, no sharp cut-off; inactive = mostly below about 27%
# Casp3 counter = caspase-3 inhibition (UBC13 counter-screen); shares compounds with UBC13 inh; Recombinant caspase-3, Caspase-Glo 3/7 luminescence, 60 min; inhibition, % at 20 µM; 1,400 tested, 4% active;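 active = mean inhibition across replicates above about 26%, limit read from the data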;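 also: plate controls were DMSO with caspase-3 for no effect and DMSO wells lacking enzyme for full effect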
# UBC13 confirm = confirmation of human UBC13 polyubiquitin inhibitors. 1,400 tested, 68% active. shares compounds with UBC13 inh. UBC13 polyubiquitination, TR-FRET, biochemical. inhibition, % at 10 µM; in the data active = inhibition above about 45%
# Apaf-1 inh conf2 = Apaf-1 inhibition, single-dose confirmed; shares compounds with Apaf1 inhib; reconstituted apoptosome, caspase-3 DEVD-Rh110 fluorescence; inhibition, % at 20 µM; 1,800 tested, 25% active;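 active = mean inhibition of at least 40% at 20 µM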;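 also: plate controls were DMSO wells for no effect and DEVD-CHO caspase inhibitor control wells for full effect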
# Rh110 quench = counter-screen for Apaf-1 inhibitors: fluorescence interference; shares compounds with Apaf1 inhib; Rh110 fluorescence interference, quenched caspase reaction; activation (fluorescence interference), % at 20 µM; 1,800 tested, under 10 active;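 active = signal rise of 40% or more at 20 µM, treated as a fluorescence artifact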
# Apaf1 inh interf = Apaf-1 inhibitor counter-screen fluorescence artifact; IC50, µM; fluorescence interference counterscreen, Apaf-1 assay format; shares compounds with Apaf1 inhib; 460 tested, under 10 active; call rule not given here
# An asterisk follows results filed as active; . = no result given. In the library only some 3.1% were active in any assay of this set; here they are far more common.
SMILES,Apaf1 inhib,UBC13 inh,SENP8 block-1,SENP7 block,SENP6 block,SENP8 block-2,Casp3 counter,UBC13 confirm,Apaf-1 inh conf2,Rh110 quench,others
CCCCCCCCCCOC(=O)Cn1c(COc2ccccc2OC)[n+](C)c2ccccc21,71*,64*,-6,-1,-26,13,1,68*,65*,34,Apaf1 inh interf=>100
CCN(CC)CCOC(=O)c1ccc(N/C=C(/C#N)c2nc(-c3cc4ccccc4oc3=O)cs2)cc1,54*,114*,-8,-7,-51,-74,1,132*,61*,9,Apaf1 inh interf=>100
CCCCNC(=O)C1(C)CCCCCN1Cc1cccc2c(OC)cc(C(=O)OCC)cc12 (stereo not drawn),.,.,.,.,.,-29,.,.,.,.,
C#CCOCCOCCOCCNc1nc(N2CCN(C(=O)CCCCCCCCCCNC(=O)Cn3cc(C[C@@H](C)O)nn3)CC2)nc(N2CCN(C(=O)CCCCCCCCCCNC(=O)[C@@H]([C@H](C)CC)n3cc(CCCCCN)nn3)CC2)n1,54*,120*,-15,7,-20,7,0,121*,50*,13,Apaf1 inh interf=>100
FC(F)(F)c1cc(CCN2CCNC[C@@H]2CC2CCCCC2)cc(C(F)(F)F)c1,79*,87*,-37,-7,-49,12,-1,97*,41*,22,Apaf1 inh interf=>100
O=C(NCCc1c[nH]c2ccccc12)OC1CC2CC1[C@H]1CCCCN1C2=O (stereo partly drawn),.,.,.,.,.,6,.,.,.,.,
O=S(=O)(/N=C(/Nc1ccccc1F)c1ccccc1)c1ccccc1,1,6,-4,2,-3,10,.,.,.,.,
COc1cc(/C=C/c2cc[n+](C)cc2)ccc1OCC(=O)Nc1ccc(Cl)c(Cl)c1,73*,103*,4,0,-19,-286,-1,116*,46*,6,Apaf1 inh interf=>100
C#CCOCCOCCOCCNc1nc(N2CCN(C(=O)CCCCCCCCCCNC(=O)[C@H](CCCCN)n3cc(CCO)nn3)CC2)nc(N2CCN(C(=O)CCCCCCCCCCNC(=O)[C@@H]([C@H](C)O)n3cc(C)nn3)CC2)n1,59*,121*,3,5,-9,20,2,122*,31,6,
COc1ccc2nc(C)cc(N/N=C/c3ccccc3)c2c1,50*,53*,1,3,-2,-388,6,49*,4,7,
COc1ccc(CN(C)C(=O)Cc2ccc(OC)c(S(=O)(=O)N3CCOCC3)c2)cc1OC,60*,101*,-1,-3,4,5,-3,109*,34,-2,
CC(/C=N/n1c(-c2ccccc2)n[nH]c1=S)=C\c1ccco1,-14,-6,-8,4,-13,3,.,.,.,.,
N#Cc1cccc(NC(=O)c2cc(C3CCCCN3C(=O)c3ccccn3)on2)c1 (stereo not drawn),.,.,.,.,.,10,.,.,.,.,
Cc1nc(Nc2ccc3c(c2)OCO3)c2oc3ccccc3c2n1,15,9,6,0,14,-84,.,.,.,.,
O=C(O)/C=C\c1cc2c(cc1[N+](=O)[O-])OCO2,5,-9,-7,-4,-9,-19,.,.,.,.,
COc1ccc(-c2sc3cc4c(cc3c2C#CC2(N)CCCCC2)OCO4)cc1,72*,85*,5,-4,8,-462,2,89*,35,8,
Cc1cc2oc3cc(NCCC4CCCN4C)ccc3c(=O)c2cc1C (stereo not drawn),44*,61*,6,3,22,-488,21,47*,9,17,
Oc1ccc(C[C@@H]2CNCCN2CCC23CC4CC(CC(C4)C2)C3)cc1,47*,58*,5,6,-1,19,-3,25,2,5,
NC(=O)N/N=C/c1sc(=O)n(-c2ccccc2)c1Cl,-8,0,1,-5,-14,7,.,.,.,.,
COc1ccc(Br)c(Cn2c(C)c(C(=O)NCCC#N)sc2=O)c1,.,.,.,.,.,-2,.,.,.,.,
O=C(O)c1cccc(N/N=C/c2sc(N3CCOCC3)nc2-c2ccccc2)c1,-8,0,-3,6,4,-118,.,.,.,.,
COCCNC(=O)C1CCCN(C(=O)c2cc(C)n(C(C)(C)C)n2)CC1 (stereo not drawn),.,.,.,.,.,23,.,.,.,.,
CCC[C@@H](CN1CCC[C@H]1CN1C(N)=NC[C@@H]1Cc1ccccc1)N1C[C@@H](Cc2ccccc2)N(CCCC2CCCC2)C1=N,70*,65*,4,2,-11,15,-4,58*,13,4,
CCCCc1oc2ccccc2c1C(=O)c1cc(I)c(OCCN(CC)CC)c(I)c1,53*,68*,6,-2,-3,17,0,58*,6,13,
CCOc1cc(-c2noc(-c3cccnc3)n2)ccc1OC,4,4,-3,4,-18,4,.,.,.,.,
SMILES,Apaf1 inhib,UBC13 inh,SENP8 block-1,SENP7 block,SENP6 block,SENP8 block-2,Casp3 counter,UBC13 confirm,Apaf-1 inh conf2,Rh110 quench,others
CCC[C@@H](CN1CCC[C@H]1CN1C(N)=NC[C@@H]1Cc1ccccc1)N1C[C@@H]([C@H](C)CC)N(CCCC2CCCC2)C1=N,77*,91*,-1,-7,4,-12,2,85*,32,9,
CCOC(=O)/C(=N/Nc1ccc(OC)cc1)N1CCCc2ccccc21,7,-3,-1,-2,-25,15,.,.,.,.,
O=C(NCc1ccccc1)c1cc(C2CCCN(S(=O)(=O)c3ccccc3)C2)on1 (stereo not drawn),.,.,.,.,.,1,.,.,.,.,
COc1ccc(C[C@H]2CN3C(=NC[C@@H]3C(C)C)N2C[C@H](C)NC(=O)c2ccc(C)c(Br)c2)cc1,48*,54*,-7,-9,-7,12,-1,44,18,11,
O=C(Nc1ccccc1)C1Cc2c(-c3ccc4c(c3)OCO4)ccnc2O1 (stereo not drawn),.,.,.,.,.,-94,.,.,.,.,
Cc1ccc(F)cc1-c1cc2nc(NCCCN(C)C)n(C)c(=O)c2s1,.,.,.,.,.,-45,.,.,.,.,
O=C(C(=Cc1ccccc1)CN1CCCCC1)c1ccccc1,.,.,.,.,.,6,.,.,.,.,
COc1cccc(-c2sc3ccc(OC)cc3c2-c2ccc(OCCN(C)C)cc2)c1,75*,84*,-5,-1,-14,-76,0,90*,23,20,
